# Read-outs that look alike come from different tables or passages of the source. Marks after values point to notes of the source that are not given here.
# Legend:
# [1] = Multiple dose chelator administration in non-bile duct-cannulated; format: in vivo, rat; settings: for % Administered Dose Excreted / Total U Excretion: urine + feces
# How it was run: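 Intact rats got uranyl acetate 1 mg U kg−1 s.c. (left flank), then test compound or DTPA 300 µmol kg−1 s.c. (right flank) immediately and at 24-h intervals (4 doses). Rats were caged singly with chow and water ad libitum. Urine and feces were collected every 24 h. Kidneys and other tissues were taken 24 h after the last dose. Uranium was measured by ICP-MS in triplicate; data are mean ± SEM.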
# [2] = system: rats; settings: rodent model; ref Bergeron et al., 2006b; cited from earlier work
# [3] = primates, dose 63.3 µmol kg^−1 day^−1; ref Bergeron et al., 2006b; cited from earlier work
# [4] = format: in vivo, rat; settings: for administered uranium excreted (bile + urine): 24 h collection
# How it was run: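 Bile duct-cannulated rats got uranium 1 mg U kg−1 s.c., then were housed singly in metabolic cages. A single s.c. 300 µmol kg−1 dose of test compound followed at 1, 2 or 4 h post-uranium. Bile and urine were collected for 24 h. Uranium was measured by ICP-MS, triplicate runs averaged. Data are mean ± SEM; one-tailed t-test assuming unequal variances, p<0.05.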
# [5] = format: in vivo, rat; settings: for Bile/Urine (%): bile share of U excretion / Bile/Urine (%): urine share of U excretion / % Administered Dose Excreted: 24 h; for Reduction (%) of renal uranium vs control / reduction of bone actinide content vs control: 24 h post-metal; for % Administered Dose Excreted: bile + urine; for Renal Conc.: kidneys removed 24 h post-metal; for Kidney U Conc. / Liver U Conc. / Lung U Conc. / Spleen U Conc. / Bone (femur) U Conc.: tissue 24 h post-metal; for Bone (femur) U Conc.: bone + bone marrow; for reduction of bone actinide content vs control: femur
# [6] = 24 h after last of 4 daily s.c. doses of 300 µmol kg^−1
# [7] = Day 1, 300 µmol kg^−1 s.c. daily x 4
# [8] = Day 2, 300 µmol kg^−1 s.c. daily x 4
# [9] = Day 3, 300 µmol kg^−1 s.c. daily x 4
# [10] = Day 4, 300 µmol kg^−1 s.c. daily x 4
# [11] = single 300 µmol kg^−1 s.c. dose given 1 h post-uranium
# [12] = single 300 µmol kg^−1 s.c. dose given 2 h post-uranium
# [13] = single 300 µmol kg^−1 s.c. dose given 4 h post-uranium
compound,measurement,setting,value
"COCCOCCOCCOc1ccc(C2=N[C@@](C)(C(=O)O)CS2)c(O)c1 [compound 9, (S)-4,5-dihydro-2-[2-hydroxy-4-(3,6,9-trioxadecyloxy)phenyl]-4-methyl-4-thiazolecarboxylic acid]",Reduction (%) of renal uranium vs control,[1]; [6],62%
same,Renal Conc.,[1]; [6],12 ± 2 ^c µg g^−1
same,Fecal U Excretion,[1]; [7],478 ± 181 µg/kg
same,Urine U Excretion,"[1]; Day 1, 300 µmol kg^−1 s.c. daily x 4, first dose immediately post-U",205 ± 27 µg/kg
same,% Administered Dose Excreted,[1]; [7],68.3%
same,Total U Excretion,[1]; [7],683 ± 161 ^d µg kg^−1
same,Fecal U Excretion,[1]; [8],116 ± 46 µg/kg
same,Urine U Excretion,[1]; [8],39 ± 5 µg/kg
same,% Administered Dose Excreted,[1]; [8],15.5%
same,Total U Excretion,[1]; [8],155 ± 48 ^d µg kg^−1
same,Fecal U Excretion,[1]; [9],33 ± 4 µg/kg
same,Urine U Excretion,[1]; [9],23 ± 4 µg/kg
same,% Administered Dose Excreted,[1]; [9],5.6%
same,Total U Excretion,[1]; [9],56 ± 7 µg/kg
same,Fecal U Excretion,[1]; [10],25 ± 2 µg/kg
same,Urine U Excretion,[1]; [10],11 ± 1 µg/kg
same,% Administered Dose Excreted,[1]; [10],3.6%
same,Total U Excretion,[1]; [10],36 ± 1 µg/kg
same,administered dose of uranium excreted at the end of four days (urine + feces),"[1]; cumulative over 4 days, 300 µmol kg^−1 s.c. daily x 4",93%
same,nephrotoxicity,[2],virtually eliminated nephrotoxicity
same,iron excretion,[3],450 µg Fe kg^−1
same,reduction in renal uranium content vs control,[4]; [11],74%
same,administered uranium excreted (bile + urine),[4]; [11],34.6%
same,reduction in renal uranium content vs control,[4]; [12],68%
same,administered uranium excreted (bile + urine),[4]; [12],28.5%
same,reduction in renal uranium content vs control,[4]; [13],35%
same,administered uranium excreted (bile + urine),[4]; [13],28.6%
same,Bile/Urine (%): bile share of U excretion,[5]; single dose 150 µmol kg^−1 SC,69%
same,Bile/Urine (%): urine share of U excretion,[5]; single dose 150 µmol kg^−1 SC,31%
same,Reduction (%) of renal uranium vs control,[5]; single dose 150 µmol kg^−1 SC,55%
same,% Administered Dose Excreted,[5]; single dose 150 µmol kg^−1 SC,48.2%
same,Renal Conc.,[5]; single dose 150 µmol kg^−1 SC,37 ± 16 ^b µg g^−1
same,Kidney U Conc.,[5]; single dose 150 µmol kg^−1 SC,37 ± 16 ^b µg g^−1
same,Liver U Conc.,[5]; single dose 150 µmol kg^−1 SC,1.6 ± 0.9 ^c µg g^−1
same,Lung U Conc.,[5]; single dose 150 µmol kg^−1 SC,0.16 ± 0.13 µg/g
same,Spleen U Conc.,[5]; single dose 150 µmol kg^−1 SC,0.20 ± 0.05 µg/g
same,Bone (femur) U Conc.,[5]; single dose 150 µmol kg^−1 SC,2.1 ± 0.5 ^b µg g^−1
same,reduction of bone actinide content vs control,[5]; single dose 150 µmol kg^−1 s.c.,42%
same,Bile/Urine (%): urine share of U excretion,[5]; single dose 300 µmol kg^−1 PO,29%
same,Bile/Urine (%): bile share of U excretion,"[5]; single dose 300 µmol kg^−1 PO, listed as C00009",71%
same,Reduction (%) of renal uranium vs control,[5]; single dose 300 µmol kg^−1 PO,57%
same,% Administered Dose Excreted,[5]; single dose 300 µmol kg^−1 PO,43.5%
same,Renal Conc.,[5]; single dose 300 µmol kg^−1 PO,36 ± 8 ^b µg g^−1
same,Kidney U Conc.,[5]; single dose 300 µmol kg^−1 PO,36 ± 8 ^b µg g^−1
same,Liver U Conc.,[5]; single dose 300 µmol kg^−1 PO,0.6 ± 0.2 ^c µg g^−1
same,Lung U Conc.,[5]; single dose 300 µmol kg^−1 PO,0.10 ± 0.02 ^b µg g^−1
same,Spleen U Conc.,[5]; single dose 300 µmol kg^−1 PO,0.13 ± 0.02 ^b µg g^−1
same,Bone (femur) U Conc.,[5]; single dose 300 µmol kg^−1 PO,2.7 ± 1.2 µg/g
same,Bile/Urine (%): bile share of U excretion,[5]; single dose 300 µmol kg^−1 SC,84%
same,Bile/Urine (%): urine share of U excretion,[5]; single dose 300 µmol kg^−1 SC,16%
same,Reduction (%) of renal uranium vs control,[5]; single dose 300 µmol kg^−1 SC,66%
same,% Administered Dose Excreted,[5]; single dose 300 µmol kg^−1 SC,~52%
same,% Administered Dose Excreted,"[5]; single dose 300 µmol kg^−1 SC, listed as C00009",51.5%
same,Renal Conc.,[5]; single dose 300 µmol kg^−1 SC,29 ± 6 ^b µg g^−1
same,Kidney U Conc.,[5]; single dose 300 µmol kg^−1 SC,29 ± 6 ^b µg g^−1
same,Liver U Conc.,[5]; single dose 300 µmol kg^−1 SC,0.9 ± 0.2 ^c µg g^−1
same,Lung U Conc.,[5]; single dose 300 µmol kg^−1 SC,0.13 ± 0.02 µg/g
same,Spleen U Conc.,[5]; single dose 300 µmol kg^−1 SC,0.18 ± 0.04 µg/g
same,Bone (femur) U Conc.,[5]; single dose 300 µmol kg^−1 SC,1.9 ± 0.5 ^b µg g^−1
same,reduction of bone actinide content vs control,[5]; single dose 300 µmol kg^−1 s.c.,48%
